Compound activity as filed in PubChem BioAssay.
Diaphorase act = activates diaphorase or chemically reduces, flagging diaphorase assay artifacts; actives 0.005% (n = 190,000); activation factor at 20 µM; Diaphorase/resazurin coupled assay, resorufin fluorescence, 16 min; hits give high values; 1 = vehicle wells, 0 = NADH-free wells;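 active means diaphorase activity raised at least twofold by the compound at 20 µM; inactive means activation factor below 2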
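Material: Clostridium kluyveri diaphorase, purified enzyme; Quantity: enzyme 0.07 U/mL final; Medium: HEPES pH 7.4 buffer with MgCl2 and Tween 20; Dosing: single compound dose of 20 µM, 1% DMSO final; Schedule: 16 min reaction at room temperature; Measured by: red resorufin fluorescence at 544/590 nm excitation/emission.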
L major viab = reduces viability of Leishmania major promastigotes | inhibition, % at 10 µM | actives 9% (n = 200,000) | resazurin fluorescence viability;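 further: promastigotes grown with compound for 44 hours at 28 °C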
PfGluPho inh = PfG6PD (Plasmodium falciparum) enzyme inhibition. PfGluPho enzyme, NADPH resazurin-diaphorase fluorescence. inhibition, % at 20 µM. actives 0.78% (n = 350,000);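 active means inhibition reaching at least a set limit at 20 µM in the primary screen, cut at about 59% in these data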;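 further: 0% = DMSO wells with substrate and 100% = DMSO wells lacking glucose-6-phosphate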
Redox H2O2 prof = compounds producing H2O2 with reducing agent – biochemical, NIH compound library profiling, artefact control for MLSCN library redox annotation, primary screen | DTT-dependent redox cycling H2O2, phenol red/HRP absorbance; 100% = 100 µM peroxide control, 0% = buffer | activation, % at 10 µM | actives 0.03% (n = 200,000) | AID 878;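 active means activation of at least 50% relative to the plate's high and low controls in the primary single-dose screen; inactive means activation below 50%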;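 further: compound incubated with DTT at 0.8 mM final as the reducing agent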
G6PDH CS = inhibits Leuconostoc G6PDH, flagging false hits in G6PDH-based assays. inhibition, % at 5 µM. Purified L. mesenteroides G6PDH, diaphorase/resazurin coupled fluorescence, 45 min. actives 0.12% (n = 200,000)
Diaphorase inh = counter-screen for diaphorase-based assays: diaphorase inhibitors and chemical oxidizers | inhibition, % at 20 µM | actives 0.69% (n = 190,000) | diaphorase resazurin-to-resorufin fluorescence, NADH, 16 min; bacterial (C. kluyveri) enzyme, not human;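 active means primary screen inhibition at 20 µM above a set limit, cut at about 50% in these data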;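 further: plate controls were DMSO with full reaction for no effect and wells lacking NADH for full effect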
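System: Diaphorase enzyme from Clostridium kluyveri | Amount: Enzyme working solution with 0.14 U/mL diaphorase | Benchmarks: No-NADH positive control and DMSO neutral control | Signal: Fluorescence of resorufin formed from resazurin, Ex 544/Em 590 nm | Schedule: 16-min room-temperature incubation before reading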
Starred values were filed as active, the others as inactive; x = no result shown. The sample as a whole holds a higher share of hits than the screen did. Unless noted, no stated cut-off is given here; in the data, active means inhibition above about 50%; inactive means the rest.

SMILES	Diaphorase act	L major viab	PfGluPho inh	Redox H2O2 prof	G6PDH CS	Diaphorase inh
CCOC(=O)C1(Cc2ccccc2)CCN(Cc2cccc3nccnc23)CC1	0.7	44	4	0	16	26
COc1ccc(CNc2ccc3c(c2)ncn3-c2ccccc2OC)cc1	0.8	100*	17	2	1	16
COc1cc2c(cc1OC)[C@H](C)N(C(=O)NCc1ccccc1)CC2	x	x	-3	x	x	x
COc1ccc(-n2cc(CNCCc3cscn3)c(-c3ccccc3Cl)n2)cc1	0.9	17	20	1	10	11
CCOCc1nnc(NC(=O)c2cccc(OC)c2)s1	1	-11	22	-1	18	4
CC1CCN(CCc2nc3cc(NS(=O)(=O)c4ccc(F)cc4)ccc3n2C)CC1	0.9	99*	20	2	-19	10
O=C(O)c1ccccc1C=NN1CCCCCC1	x	x	-20	x	x	x
CCOC(=O)c1ccc(CNCc2ccc(C)cc2)cc1	1	79*	-1	0	20	4
O=C(Nc1c(C(=O)N2CCOCC2)cnn1-c1ccccc1)c1ccco1	0.9	-6	-12	-1	6	10
C=CCc1cc(Cl)ccc1OCCN1CC(C)OC(C)C1 (stereo not drawn)	0.9	83*	10	-1	-1	12
Cc1ccc(-c2noc(CSc3nnc(Cc4ccccc4)n3-c3cccc(C)c3)n2)cc1	0.9	80*	-4	0	3	14
C=CCSc1nc(C)c2cc(C)cc(C)c2n1	0.9	-2	14	0	1	14
Cn1c(=O)c2c(SCC(=O)N3CCCc4ccccc43)nc(C3CC3)nc2n(C)c1=O	0.7	61*	2	-1	-62	28
C#CCOCCOCCOCCNc1nc(N2CCN(C(=O)CCCCCCCCCCNC(=O)Cn3cc(CCCCCN)nn3)CC2)nc(N2CCN(C(=O)CCCCCCCCCCNC(=O)Cn3cc(CCCCCN)nn3)CC2)n1	x	x	77*	x	x	x
COc1ccccc1N(C)S(=O)(=O)c1ccc(C(=O)Nc2nc(C)cs2)cc1	0.7	99*	5	-2	-2	25
COc1ccc(Cn2nnnc2C(c2ccc(F)cc2)N2CCN(C3CCCC3)CC2)cc1 (stereo not drawn)	0.7	17	-12	-1	2	27
O=[N+]([O-])c1cccc(C(O)C23CN4CN(CN(C4)C2)C3)c1 (stereo not drawn)	x	x	-11	x	x	x
Cc1ccc(S(=O)(=O)Nc2ccccc2C(=O)Nc2nc(-c3ccc(F)cc3)cs2)cc1	0.9	54*	-18	0	13	13
C=CCn1c(O)c(N=Nc2ccccc2)c2ccccc21	x	x	27	x	x	x
Brc1ccc(N=C(c2ccccc2)c2ccncc2)cc1	0.9	-2	-8	0	0	8
O=C(NCCc1nnc2ccc(N3CCCC3)nn12)c1ccccc1	x	x	-3	x	x	x
CN(C)CC/C=C1\c2ccccc2COc2ccccc21	1	100*	1	1	12	3
CCOC(=O)C1(Cc2ccc(Cl)cc2)CCN(C(=O)c2cnc(C)cn2)CC1	x	x	4	x	x	x
CSc1cnc2c(N)nc(N(C)C)nc2n1	0.8	58*	2	0	9	20
CN(Cc1ccccc1)c1ccc(N2C(=O)CCCC2=O)cc1[N+](=O)[O-]	0.9	81*	1	0	6	13
SMILES	Diaphorase act	L major viab	PfGluPho inh	Redox H2O2 prof	G6PDH CS	Diaphorase inh
Cc1cc(C)c2c(n1)SCC(=O)N2CC(=O)Nc1cccc(Cl)c1	x	x	1	x	x	x
Cc1cc(=O)[nH]c(SCc2nc3ccc([N+](=O)[O-])cc3[nH]2)n1	1	55*	-5	0	-2	4
CCCCN(CCCC)CC(O)CN(c1cc([N+](=O)[O-])ccc1OC)S(=O)(=O)c1ccccc1 (stereo not drawn)	1	71*	8	1	-7	-3
CCOC(=O)C1CCN(CC(O)COc2ccc(C(C)=O)cc2)CC1 (stereo not drawn)	1	92*	-2	-1	-1	4
CC(C)OC(=O)N(C)C[C@@H]1OCc2cnnn2CCCC(=O)N([C@H](C)CO)C[C@@H]1C	x	x	4	x	x	x
COc1ccccc1C(=O)N1CCN(C(=O)COc2cccc(C)c2)CC1	0.9	-3	-18	2	6	8
c1ccc2c3c(cc(N4CCOCC4)c2c1)OC1(N2CCOCC2)CCCCC1O3 (stereo not drawn)	0.7	4	42	1	50*	25
